pKi: −log10 of the molar value.

This experiment in a line: Binding affinity to pig pancreatic cholesterol esterase. On the set-up: species or system Sus scrofa. The gist of the method: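 Porcine enzyme assayed in 0.1 M Hepes, pH 7, with 6 mM taurocholate and 1 mM p-nitrophenylbutyrate substrate; hydrolysis followed at 405 nm. Inhibition constants derived from double reciprocal and Dixon plots, and for high-affinity inhibitors from Straus-Goldstein plots.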
By pKi is commonly meant the Ki on a negative log10 scale, so that one unit is a factor of ten. A low value points to a large Ki. `O=c1oc(OCCBr)c(Cl)c2ccc([N+](=O)[O-])cc12` showed a pKi of 6.59. The compound `O=c1oc(OCCCBr)c(Cl)c2ccc([N+](=O)[O-])cc12` gave a pKi of 5.80. For `O=c1oc(OC2CCCCC2)c(Cl)c2ccccc12`, the pKi is 5.92.

For `O=C(c1c(OCC2CCCCC2)oc(=O)c2ccccc12)C(F)(F)F`, the pKi is < 4.00. `O=c1oc(OCCCCCC2CCCCC2)c(Cl)c2ccccc12`: the pKi was 4.21. On to `O=c1oc(OCCCC2CCCC2)c(Cl)c2ccccc12`, for which the pKi was 7.72. In the case of `O=c1oc(OCCC2CCCCC2)cc2ccc([N+](=O)[O-])cc12` it was < 4.00; in that of `O=c1oc(OCCCBr)cc2ccc([N+](=O)[O-])cc12`, 4.48; in that of `O=c1oc(OCCC2CCCCC2)c(Cl)c2ccccc12`, 5.92. Take `O=c1oc(OCC2CCCC2)c(Cl)c2ccccc12`: the pKi was 6.44.

Consider `COc1oc(=O)c2cc(NC(=O)c3ccccc3)ccc2c1Cl`, for which the pKi was < 3.60.

The compound `COc1oc(=O)c2cc(N)ccc2c1Cl` gave a pKi of 4.77. For `O=c1oc(OC2CCCC2)c(Cl)c2ccccc12`, the pKi is 6.02.

Take `Nc1ccc2cc(OCCBr)oc(=O)c2c1`: the negative logarithm of the Ki (pKi) is < 4.00. For `O=c1oc(OCCCCC2CCCCC2)c(Cl)c2ccccc12`, the pKi is 7.96. `Nc1ccc2c(Cl)c(OCCBr)oc(=O)c2c1` showed a pKi of 4.59. This pKi lies 3.37 log units lower than the previous one. The compound `O=c1oc(OCCC2CCCC2)c(Cl)c2ccccc12` gave a pKi of 6.59.

`O=c1oc(OCC2CCCCC2)c(Cl)c2ccccc12`: the pKi is 5.74. As to `COc1oc(=O)c2cc(NC(=O)C3CCCCC3)ccc2c1Cl`, the pKi is < 4.60. In the case of `O=C(c1c(OCCC2CCCCC2)oc(=O)c2ccccc12)C(F)(F)F` it was 4.14; in that of `O=c1oc(OCCBr)cc2ccc([N+](=O)[O-])cc12`, 4.30.

Consider `O=c1oc(OCC2CCCCC2)c(Cl)c2ccc([N+](=O)[O-])cc12`, for which the pKi was 5.24. In the case of `COc1oc(=O)c2cc([N+](=O)[O-])ccc2c1Cl` it was 4.72; in that of `CCCOc1oc(=O)c2ccccc2c1C(=O)C(F)(F)F`, < 4.60; in that of `O=c1oc(OC2CCC(C3CCCCC3)CC2)c(Cl)c2ccccc12` (stereo not given), 6.72. For `CCCOc1oc(=O)c2ccccc2c1Cl`, the pKi is 5.44.

As to `O=c1oc(OCC2CCCCC2)cc2ccc([N+](=O)[O-])cc12`, the pKi was 4.27. This pKi is 1.17 log units lower than that of the compound before. Regarding `O=c1oc(OCCC2CCCCC2)c(Cl)c2ccc([N+](=O)[O-])cc12`, the pKi is 6.15. This pKi is 1.88 log units higher than that of the compound before.

`CCCCOc1oc(=O)c2ccccc2c1Cl` had a pKi of 5.19. In the case of `O=c1oc(OCCCC2CCCCC2)c(Cl)c2ccccc12` it was 6.74.

The values above are taken from ChEMBL document CHEMBL1157173, “Isocoumarin-based inhibitors of pancreatic cholesterol esterase” (Bioorg Med Chem, 2008).
